Structures are written as SMILES.

This data set is described as follows: Toxicity liver stage against HepG2, at 10uM. Type of data set: cell-based. Details: test concentration 10 uM, cell line HepG2-A16-CD81EGFP. The settings on record: human, HepG2-A16-CD81EGFP cells; read-out: INHIBITION
The procedure, abridged: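 Uninfected HepG2-A16-CD81EGFP cells, 3 × 10^3 per well, 1536-well, plated on prespotted compound at 10 μM final, parasite-free screening media added to match infected plates; puromycin 10 μM positive, DMSO 0.5% negative; run in parallel with 48 h PbLuc assay at 37 °C, 5% CO2; viability by CellTiter-Glo luminescence, normalized to controls.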
Regarding `O=C1CSC(c2ccc3c(c2)OCO3)c2cnn(C3CCCCC3)c2N1` (stereo not given), the cytotoxicity at 10 µM was -6.06%.
Take `COC(=O)c1cccc(C(=O)NCc2ccc(C)o2)n1`: the cytotoxicity at 10 µM was determined as 11.5%.
As for `Cc1cc(=O)n2nc(CNc3cc(Cl)ccc3C)nc2[nH]1`, the cytotoxicity at 10 µM is -5.64%.
For `COc1ccc(NC(=O)c2cnc(N3CCN(C)CC3)nc2C)cc1`, the cytotoxicity at 10 µM was -3.45%.
In the case of `CN1CCC(N(C)C(=O)c2cnn(-c3cc(F)ccc3F)c2N)CC1`, the cytotoxicity at 10 µM was -8.47%.
The result for `CN(C)CCCNC(=O)c1nc(Cc2c(Cl)cccc2Cl)no1` reads -0.31%; that for `CN(C)S(=O)(=O)N1CCC(c2nnc(C(F)(F)F)o2)CC1`, 3.79%.
`CS(=O)(=O)N1C[C@@H](C(=O)Nc2cnccn2)C[C@H]2OCC[C@H]21`: the cytotoxicity at 10 µM worked out at 17.3%.
Regarding `CCN(CC)c1ccc2ccc(C(=O)O)cn12`, the cytotoxicity at 10 µM worked out at 1.42%.
In the case of `Cc1nnn2c1COC(CNCc1ccncc1)C2` (stereo not given) it was 7.48%.
In the case of `CCNC(=O)Cc1n[nH]c(-c2cncc(Br)c2)n1` it was 1.2%; in that of `CCC1=NC(SCC(=O)c2ccc(C)cc2)c2cc(CC)sc2N1` (stereo not given), 9.76%; in that of `CCCN(CCC)C(=O)Cn1c(SC)nc2ccsc2c1=O`, 3.88%.
The result for `Cc1nccn1CCC1CCN(C(C)C)CC1` reads -20.7%; that for `Cn1c(CN2CCOC(CCc3ccncn3)C2)nc2ccccc21` (stereo not given), -4.42%.
Take `Cn1nccc1C(=O)N1CCOC(Cc2cccnc2)C1` (stereo not given): the cytotoxicity at 10 µM is -7.95%.
In the case of `CC(=O)N1CCCC1c1nccnc1Nc1cccc(C)n1` (stereo not given) it was 1.31%; in that of `Cc1cc(C)n2cc(CN3CCC(N4CCN(C)C4=O)CC3)nc2n1`, 3.66%; in that of `Cc1cc(C)n(CC2CCCN2Cc2cccc(C#N)c2)n1` (stereo not given), 11.2%.
Turning to `Cc1nn(C)c(C)c1C(=O)N1CCN(C(=O)CC2CCCCC2)CC1`, the cytotoxicity at 10 µM is -2.55%.
With `Cc1cc(C)n(CCCNC(=O)NCc2c(C)cc(C)[nH]c2=O)n1`, the cytotoxicity at 10 µM is -1.12%.
In the case of `CC(NC(=O)NCCn1ccnc1)c1nncn1C` (stereo not given) it was -8.92%; in that of `Cc1cc(CNCC2CCCN(C(=O)OC(C)(C)C)C2)no1` (stereo not given), 6.22%.
With `COCC(=O)N1CCN(Cc2csc(-c3ncccn3)n2)CC1`, the cytotoxicity at 10 µM is -11.3%.
Turning to `CCCc1nc(CN2CCCC2Cn2cccn2)cs1` (stereo not given), the cytotoxicity at 10 µM was -4.45%.
Turning to `CSC(C)C(=O)NCCC(=O)N1CCN(c2ccccn2)CC1` (stereo not given), the cytotoxicity at 10 µM was determined as 3.05%.
The result for `Cc1ccc(NC(=O)CNc2ccccc2C(N)=O)c(C)c1` reads 1.15%; that for `Cc1cccc(C(=O)Nc2cccc3c2C(=O)NC3)n1`, 1.14%.
Consider `Cc1ccc(C(=O)N2CCN(c3ccnc4ccsc34)CC2)o1`, for which the cytotoxicity at 10 µM came out at 38.7%.
For `NC(=O)NC(=O)CNC1(c2ccc(Cl)cc2)CCCC1`, the cytotoxicity at 10 µM is 15.7%.
With `O=C(CCN1C(=O)CCC1=O)Nc1ccc(OCC(F)(F)F)nc1`, the cytotoxicity at 10 µM is -13.4%.
Take `N#CCc1ccc(OCC(=O)NS(=O)(=O)c2ccc(Cl)s2)cc1`: the cytotoxicity at 10 µM is 6.41%.
For the compound `COc1ccc(COCC(O)CN(C)c2ccc(C)cc2C)cc1` (stereo not given), the cytotoxicity at 10 µM turned out to be 1.6%.
In the case of `CCC(C)(NCc1ncc(C(C)C)o1)c1nccs1` (stereo not given) it was 18.9%; in that of `CC(=O)N1CCC(NC(=O)NCCCc2cn[nH]c2C)CC1`, -4.2%; in that of `COC(C)(C)CC(C)NC(=O)NC1CCN(Cc2ccccn2)CC1` (stereo not given), 4.83%.
In the case of `Cc1cnn(CC2CCCN2C(=O)Cc2cn3ccsc3n2)c1` (stereo not given) it was -10.1%; in that of `CN(Cc1cccc(OC(F)(F)F)c1)C(=O)c1ccncc1F`, 3.76%.
As to `COCc1ccccc1NC(=O)[C@@H]1CCCN1C(=O)c1ccco1`, the cytotoxicity at 10 µM was -6.34%.
The result for `Cc1nc(CN2CCC3(C2)CN(C(=O)c2conc2C)C3)cs1` reads -105%; that for `O=C1[C@H]2CN(Cc3ccoc3)C[C@@H]2CCN1Cc1cccnc1`, -71.5%.
With `CCOCc1ncn2c1CN(C(=O)c1ccoc1)CC2`, the cytotoxicity at 10 µM was -72.6%.
Turning to `O=C(c1cccs1)N1CCCn2cnc(COCC3CC3)c2C1`, the cytotoxicity at 10 µM was -81.3%.
For the compound `Cn1cc(C2COC3(CCN(C(=O)Cn4cccn4)CC3)C2)cn1` (stereo not given), the cytotoxicity at 10 µM stood at 2.7%.
On to `O=C(c1ccoc1)N1CCCn2cnc(COCC3CC3)c2C1`, for which the cytotoxicity at 10 µM worked out at 2.47%.
In the case of `Cc1cncc(C(=O)N2Cc3ccccc3C3(CCN(C)CC3)C2)c1` it was 4.37%; in that of `Cc1ccc(C(=O)N2C[C@H]3CCC[C@@]3(COCc3cccnc3)C2)s1`, 3.24%.
Take `c1ccc(-c2nc3c(c(NCc4nnc5n4CCC5)n2)CCNC3)cc1`: the cytotoxicity at 10 µM was -3.71%.
In the case of `CCN(CC)C(=O)Cn1cc(C(=O)NCCc2nc(C)c(C)s2)nn1` it was 2.22%; in that of `CN(Cc1ccc(-n2cccn2)cc1)Cc1ncc[nH]1`, 1.79%.
As for `Cc1cnc(N2CCCC(c3ccccc3)C2)nc1-c1ncnn1C` (stereo not given), the cytotoxicity at 10 µM is -1.79%.
In the case of `Cc1noc(C)c1CN(C)Cc1cnc(N2CCOCC2)nc1` it was -2.28%; in that of `c1cc2c(cc1-c1noc3c1CN(C1CCC1)CC3)OCO2`, -18.4%; in that of `CC(C)(C)CCN1CCCC(Cn2cc(CCO)nn2)C1` (stereo not given), -13.9%.
With `Cc1nc[nH]c1CN1CCC(CNC(=O)c2cccc3cnccc23)C1` (stereo not given), the cytotoxicity at 10 µM was -10.1%.
In the case of `CC[C@@H](c1ccccc1)n1c(CCN)n[nH]c1=O`, the cytotoxicity at 10 µM came out at 5.33%.
Regarding `Cc1ccc(NC(=O)[C@H]2C[C@H](C(=O)O)CN(CC3CC3)C2)cn1`, the cytotoxicity at 10 µM is 0.999%.
As for `CCNC(=O)[C@@H]1C[C@H](NC(=O)Cn2ccnc2)CN1Cc1ccsc1`, the cytotoxicity at 10 µM amounted to 5.89%.
The result for `CN(CCO)Cc1nnc(C2CCN(C(=O)C3CCOCC3)CC2)n1C` reads 2.01%; that for `CN(Cc1ccncn1)C(=O)CCC(=O)NC1CCCC1`, -1.01%.
Take `Cc1ccc(-c2cccc(N3CCC(NC4CCOCC4)CC3)c2)cc1`: the cytotoxicity at 10 µM is -12.3%.
With `O=C1[C@@H]2CN(c3ncccc3Cl)C[C@]2(C(=O)O)CN1CC1CC1`, the cytotoxicity at 10 µM stood at 1.04%.
As for `O=C1NCCCc2[nH]c(-c3nc(C4CC4)no3)nc21`, the cytotoxicity at 10 µM was -5.74%.
In the case of `CSC(C)C(=O)N1CCC(Oc2cc(C)ccc2F)(C(=O)O)CC1` (stereo not given) it was 2.88%; in that of `OC1(CNCCc2csc(-c3ncccn3)n2)CCNC1` (stereo not given), -8.44%.
For the compound `CC(C)c1nccc(-c2nccn2CCS(C)(=O)=O)n1`, the cytotoxicity at 10 µM was 4.68%.
The result for `Cc1ccc(F)cc1-n1c(CCCN2CCOCC2)n[nH]c1=O` reads 7.32%.
With `COc1ncc(-c2c(C#N)c(N)nc3c2CCc2[nH]ccc2-3)cn1`, the cytotoxicity at 10 µM stood at 6.47%.
With `O=C(NC1CC1)c1cn(C2CCN(c3cc(C4CC4)ncn3)CC2)nn1`, the cytotoxicity at 10 µM was determined as 27.8%.
In the case of `Cc1ccc(CC(=O)N2CCCC(c3cc(C(N)=O)[nH]n3)C2)cn1` (stereo not given) it was -14.2%; in that of `CN(C)c1ccc(C(=O)NCCCNc2ccc(C(F)(F)F)cn2)cc1`, -7.66%; in that of `CC(C)(C)c1noc(CN2CCCCC2Cn2cncn2)n1` (stereo not given), -2.4%.
In the case of `O=C(CN1CCc2c(ncn2C2CC2)C1)NC1CCN(C2CC2)CC1`, the cytotoxicity at 10 µM was -8.44%.
In the case of `CC(C(=O)NCc1cccc(N2CCCC2=O)c1)S(C)(=O)=O` (stereo not given), the cytotoxicity at 10 µM is 2.66%.
The result for `Cc1ccccc1CN1CCN(Cc2nccn2C)CC1` reads -10.1%; that for `CC(NC(=O)CCOc1ccccc1Cl)c1nnc2n1CCC2` (stereo not given), -6.46%.
As to `CC(NC(=O)CCn1cncn1)c1nnc2n1CCCCC2` (stereo not given), the cytotoxicity at 10 µM was -9.26%.
The result for `Cc1ncsc1CN1C[C@@H]2COC[C@]2(C(=O)NCC2CC2)C1` reads 5.38%; that for `Cc1ccc(C(=O)N2CCC3(CC2)CC(c2cnn(C)c2)CO3)cn1` (stereo not given), -69.5%.
On to `Cc1ccc(N2CC3(COCCN(Cc4cccnc4)C3)OCC2=O)s1` (stereo not given), for which the cytotoxicity at 10 µM turned out to be 2.39%.
Turning to `Cc1cccc(CN2C[C@@H]3OCCN(CC(=O)N(C)C)[C@@H]3C2)c1`, the cytotoxicity at 10 µM was -110%.
As for `Cc1ccoc1C(=O)N1Cc2c(Cn3ccnc3)nn(C)c2C1`, the cytotoxicity at 10 µM was -68.5%.
In the case of `CCS(=O)(=O)NC[C@]12COC[C@H]1CN(Cc1cccc(OC)c1)C2`, the cytotoxicity at 10 µM is -6.23%.
For the compound `COCCN1CCO[C@@H]2CN(Cc3cc(OC)cc(OC)c3)C[C@@H]2C1`, the cytotoxicity at 10 µM is 38.8%.
In the case of `CC1=N[C@@]2(CC[C@@H]3CN(CC(C)C)C[C@@H]32)C(=O)N1CC(C)C` it was -79.6%; in that of `c1cncc(COC[C@H]2CC[C@H]3[C@H](CCN3Cc3nccs3)O2)c1`, -69.6%; in that of `c1ccc(OCc2nnc3n2CCN(CC2CC2)C3)nc1`, -0.945%.
In the case of `Cc1nnn2c1COC(CNCc1ccccn1)C2` (stereo not given) it was 0.903%; in that of `CS(=O)(=O)N1CCC2(CC1)CN(CC1CCOC1)c1ccccc12` (stereo not given), -108%; in that of `CCC(=O)N1Cc2nccn2CC(CN(C)Cc2cccnc2)C1` (stereo not given), 3.55%.
For the compound `CS(=O)(=O)N1CC[C@H]2OCC[C@@]2(C(=O)NCc2ccccn2)C1`, the cytotoxicity at 10 µM was -84.7%.
`O=C(C1CCCC1)N1CCC2(CC1)COCCN2CC1CC1`: the cytotoxicity at 10 µM came out at 5.01%.
For the compound `COc1ccc(F)c(-c2ncccc2C(=O)N2C[C@@H]3CC[C@H]2C3)c1`, the cytotoxicity at 10 µM is -6.12%.
The result for `COCCN1C(=O)[C@@H]2CC[C@H]1CN(S(=O)(=O)c1ccc(C#N)cc1)C2` reads -2.59%; that for `CC(C)=CCN1C[C@@H]2CC[C@H]1CN(C(=O)c1ccc(S(N)(=O)=O)cc1)C2`, -5.96%.

The record behind these values is ChEMBL document CHEMBL4513216, “Probing the Open Global Health Chemical Diversity Library for Multistage-Active Starting Points for Next-Generation Antimalarials” (ACS Infect Dis, 2020).
